Assay results reported in ChEMBL document CHEMBL1141207, “Novel cell-penetrating alpha-keto-amide calpain inhibitors as potential treatment for muscular dystrophy” (Bioorg Med Chem Lett, 2005).
Residues, ends and D or L forms follow the SMILES beside them. *: point of attachment. Cbz = O=C(OCc1ccccc1)*

How the values were obtained:
[1] = molecular target: T1, Calpain-1 catalytic subunit (Sus scrofa, UniProt P35750); assay: Inhibitory activity against porcine calpain I using Suc-Leu-Tyr-AMC fluorogenic substrate
T1 sequence (P35750 whole entry): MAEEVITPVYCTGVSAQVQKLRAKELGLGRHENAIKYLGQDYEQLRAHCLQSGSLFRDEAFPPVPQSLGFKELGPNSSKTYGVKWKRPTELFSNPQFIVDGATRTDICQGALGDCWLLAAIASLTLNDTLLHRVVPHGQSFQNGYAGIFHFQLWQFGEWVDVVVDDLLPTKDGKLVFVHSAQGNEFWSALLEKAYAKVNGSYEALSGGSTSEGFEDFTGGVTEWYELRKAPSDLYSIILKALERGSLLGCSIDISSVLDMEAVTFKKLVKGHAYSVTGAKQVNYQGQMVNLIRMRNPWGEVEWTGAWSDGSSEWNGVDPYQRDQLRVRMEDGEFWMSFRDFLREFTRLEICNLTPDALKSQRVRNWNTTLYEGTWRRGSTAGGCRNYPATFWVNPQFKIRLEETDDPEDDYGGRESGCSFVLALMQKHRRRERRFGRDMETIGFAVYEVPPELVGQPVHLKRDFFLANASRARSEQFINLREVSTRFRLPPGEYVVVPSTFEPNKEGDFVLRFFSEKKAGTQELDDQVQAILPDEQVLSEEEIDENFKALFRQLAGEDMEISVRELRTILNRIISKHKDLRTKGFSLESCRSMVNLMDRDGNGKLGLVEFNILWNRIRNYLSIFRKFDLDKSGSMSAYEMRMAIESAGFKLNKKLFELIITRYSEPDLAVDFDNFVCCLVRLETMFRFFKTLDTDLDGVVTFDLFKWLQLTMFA
Summary of the method: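 Purified porcine calpain I, cell-free; hydrolysis of fluorogenic Suc-Leu-Tyr-AMC followed as fluorescence increase over 30 min (ex 360 nm, em 440 nm); IC50 values are means of triplicates.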

[2] = Inhibition of calpain I in C2C12 myoblasts loaded with Suc-Leu-Tyr-AMC; format: functional, Mus musculus
Summary of the method: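 Cultured C2C12 myoblasts loaded with fluorogenic Suc-Leu-Tyr-AMC before the experiment; cellular calpain activated with Ca2+-ionophore Br-A-23187, then substrate hydrolysis by cellular calpain measured by fluorescence; IC50 values are means of triplicates.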

Caspase-3 (Homo sapiens) = molecular target: T2, Caspase-3 (Homo sapiens) (UniProt P42574); assay: Inhibition of caspase 3 at 10 uM
T2 sequence (whole entry): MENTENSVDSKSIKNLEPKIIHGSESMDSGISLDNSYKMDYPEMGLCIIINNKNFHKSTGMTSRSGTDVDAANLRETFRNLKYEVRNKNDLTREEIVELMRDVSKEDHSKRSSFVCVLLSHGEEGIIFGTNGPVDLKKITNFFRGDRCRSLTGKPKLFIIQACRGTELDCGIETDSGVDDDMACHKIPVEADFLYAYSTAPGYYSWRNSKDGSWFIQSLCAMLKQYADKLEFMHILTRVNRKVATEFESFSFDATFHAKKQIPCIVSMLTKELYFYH
Summary of the method: (§1)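 Selectivity profiling, single test concentration of 10 µM against caspase 3 and thrombin; percent inhibition reported as means of triplicates.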

Proteasome = assay: Inhibitory activity against 20S proteasome; format: subcellular
Summary of the method: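 Selectivity profiling against cathepsin B and 20S proteasome; IC50 values reported as means of triplicates.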

[3] = molecular target: Prothrombin (Homo sapiens) (UniProt P00734); assay: Inhibition of thrombin at 10 uM; summary of the method: as §1

| IC50 [1] [µM] | IC50 [2] [µM] | inhibition (Caspase-3 (Homo sapiens)) [%] | IC50 (Proteasome) [µM] | inhibition [3] [%] | SMILES |
| --- | --- | --- | --- | --- | --- |
| > 1 | – | – | – | – | CCNC(=O)C(=O)[C@@H](NC(=O)[C@@H](NC(=O)CCCCC1CCSS1)C(C)C)C(c1ccccc1)c1ccccc1 (some centres not stated) |
| 0.25 | 3 | – | – | – | CCNC(=O)C(=O)[C@H](CC1CCCCC1)NC(=O)[C@@H](NC(=O)CCCCC1CCSS1)C(C)C (some centres not stated) |
| 0.5 | 0.25 | – | – | – | CCNC(=O)C(=O)[C@H](CC(C)C)NC(=O)[C@@H](NC(=O)CCCCC1CCSS1)C(C)C (some centres not stated) |
| 0.1 | 5 | – | – | – | CCNC(=O)C(=O)[C@H](Cc1ccc(Cl)cc1)NC(=O)[C@@H](NC(=O)CCCC[C@@H]1SC[C@@H]2NC(=O)N[C@@H]21)C(C)C |
| > 1 | – | – | – | – | CC(C)C[C@H](NC(=O)CCCCC1CCSS1)C(=O)NC(Cc1ccc(Br)cc1)C(=O)C(=O)NC(C)(C)C (some centres not stated) |
| 0.1 | 20 | – | – | – | CCNC(=O)C(=O)[C@H](Cc1ccc(Cl)cc1)NC(=O)[C@@H](NC(=O)CCCCNC(=O)CCCCC1CCSS1)C(C)C (some centres not stated) |
| 0.12 | 1 | – | – | – | CC(C)C[C@H](NC(=O)CCCCC1CCSS1)C(=O)NC(Cc1ccc(Br)cc1)C(=O)C(=O)NCCCN1CCOCC1 (some centres not stated) |
| 0.1 | 0.7 | – | – | – | CCNC(=O)C(=O)[C@H](Cc1ccc(F)c(F)c1)NC(=O)[C@@H](NC(=O)CCCCC1CCSS1)C(C)C (some centres not stated) |
| > 1 | > 10 | – | – | – | CCNC(=O)C(=O)[C@H](CCc1ccccc1)NC(=O)[C@@H](NC(=O)CCCCC1CCSS1)C(C)C (some centres not stated) |
| 0.02 | 0.25 | – | – | – | CC(C)C[C@H](NC(=O)CCCCC1CCSS1)C(=O)NC(Cc1ccc(Br)cc1)C(=O)C(N)=O (some centres not stated) |
| > 1 | – | – | – | – | CCNC(=O)C(=O)[C@H](Cc1ccc(Cl)cc1)NC(=O)[C@@H](NC(=O)CCCCC1CCSS1)C(C)(C)C (some centres not stated) |
| 0.1 | 3.5 | – | – | – | CCNC(=O)C(=O)[C@H](Cc1ccc(Cl)cc1)NC(=O)[C@H](CC(C)(C)C)NC(=O)CCCCC1CCSS1 (some centres not stated) |
| > 10 | 4.5 | – | – | – | CCOC(=O)C(=O)C(Cc1ccc(Br)cc1)NC(=O)[C@H](CC(C)C)NC(=O)CCCCC1CCSS1 (some centres not stated) |
| 0.04 | 30 | – | – | – | CCNC(=O)C(=O)[C@H](Cc1ccc(Cl)cc1)NC(=O)[C@@H](NC(=O)CCNC(=O)CCCCC1CCSS1)C(C)C (some centres not stated) |
| 0.1 | 6 | – | – | – | CCNC(=O)C(=O)[C@H](Cc1cccs1)NC(=O)[C@@H](NC(=O)CCCCC1CCSS1)C(C)C (some centres not stated) |
| 0.07 | 0.35 | – | – | – | CCNC(=O)C(=O)[C@H](Cc1ccc(C)cc1)NC(=O)[C@@H](NC(=O)CCCCC1CCSS1)C(C)C (some centres not stated) |
| 0.07 | 0.28 | – | – | – | CC(C)C[C@H](NC(=O)CCCCC1CCSS1)C(=O)NC(Cc1ccc(Br)cc1)C(=O)C(=O)NC1CCCCC1 (some centres not stated) |
| 0.09 | 15 | – | – | – | CCNC(=O)C(=O)[C@H](Cc1ccc(Cl)cc1)NC(=O)[C@@H](NC(=O)OCc1ccccc1)C(C)C |
| 0.18 | 9 | – | – | – | CCNC(=O)C(=O)[C@H](Cc1ccc(Br)cc1)NC(=O)[C@@H](NC(=O)CCCCC1CCSS1)C(C)CC (some centres not stated) |
| 0.1 | 40 | – | – | – | CCNC(=O)C(=O)[C@H](Cc1ccc(Cl)cc1Cl)NC(=O)[C@@H](NC(=O)CCCCC1CCSS1)C(C)C (some centres not stated) |
| 0.12 | 2 | – | – | – | CCNC(=O)C(=O)[C@H](Cc1ccc(Cl)cc1)NC(=O)[C@@H](NC(=O)CCCC1CCCS1)C(C)C (some centres not stated) |

The remaining lines, values behind:

| SMILES | IC50 [1] [µM] | IC50 [2] [µM] | inhibition (Caspase-3 (Homo sapiens)) [%] | IC50 (Proteasome) [µM] | inhibition [3] [%] |
| --- | --- | --- | --- | --- | --- |
| CC(C)C[C@H](NC(=O)CCCCC1CCSS1)C(=O)NC(Cc1ccc(Br)cc1)C(=O)C(=O)NCCc1ccccn1 (some centres not stated) | 0.23 | 0.8 | – | – | – |
| CCNC(=O)C(=O)[C@H](Cc1ccc(C(F)(F)F)cc1)NC(=O)[C@@H](NC(=O)CCCCC1CCSS1)C(C)C (some centres not stated) | 0.2 | 1.1 | – | – | – |
| CCNC(=O)C(=O)[C@H](Cc1ccc(Cl)cc1)NC(=O)[C@@H](NC(=O)CCCCC1CCS[S+]1[O-])C(C)C (some centres not stated) | 0.08 | 6 | – | – | – |
| CCNC(=O)C(=O)[C@H](Cc1ccc(Cl)cc1)NC(=O)[C@@H](NC(=O)CCCCc1ccccc1)C(C)C | 0.06 | 1.5 | – | – | – |
| CCNC(=O)C(=O)[C@H](Cc1cccc(C(F)(F)F)c1)NC(=O)[C@@H](NC(=O)CCCCC1CCSS1)C(C)C (some centres not stated) | 0.1 | 15 | – | – | – |
| CCNC(=O)C(=O)[C@H](Cc1ccccc1)NC(=O)[C@@H](NC(=O)CCCCC1CCSS1)C(C)C (some centres not stated) | 0.08 | 3.5 | – | – | – |
| CC(C)C[C@H](NC(=O)CCCCC1CCSS1)C(=O)NC(Cc1ccc(Br)cc1)C(=O)C(=O)O (some centres not stated) | 0.05 | 5 | – | – | – |
| CCNC(=O)C(=O)[C@H](Cc1ccc(Br)cc1)NC(=O)[C@@H](NC(=O)CCCCC1CCSS1)C1CCCCC1 (some centres not stated) | > 1 | – | – | – | – |
| CCNC(=O)C(=O)[C@@H](Cc1ccc(Br)cc1)NC(=O)[C@H](CC(C)C)NC(=O)CCCCC1CCSS1 (some centres not stated) | 0.039 | 0.4 | – | – | – |
| CCNC(=O)C(=O)[C@H](Cc1ccc(OC)cc1)NC(=O)[C@@H](NC(=O)CCCCC1CCSS1)C(C)C (some centres not stated) | 0.12 | 0.22 | – | – | – |
| CCCCCCCCCCCC(=O)N[C@H](C(=O)N[C@@H](Cc1ccc(Cl)cc1)C(=O)C(=O)NCC)C(C)C | > 1 | – | – | – | – |
| CCNC(=O)C(=O)[C@H](Cc1ccc(Cl)c(Cl)c1)NC(=O)[C@@H](NC(=O)CCCCC1CCSS1)C(C)C (some centres not stated) | 0.08 | 10 | – | – | – |
| CCNC(=O)C(=O)[C@H](Cc1ccc(C(C)(C)C)cc1)NC(=O)[C@@H](NC(=O)CCCCC1CCSS1)C(C)C (some centres not stated) | 0.4 | 1.8 | – | – | – |
| CCNC(=O)C(=O)[C@H](Cc1ccc(O)cc1)NC(=O)[C@@H](NC(=O)CCCCC1CCSS1)C(C)C (some centres not stated) | 0.15 | 2.5 | – | – | – |
| CCNC(=O)C(=O)[C@H](Cc1ccc(Cl)cc1)NC(=O)[C@@H](NC(=O)CCC1CCCS1)C(C)C (some centres not stated) | 0.1 | 3.2 | – | – | – |
| CCNC(=O)C(=O)[C@H](Cc1ccc(F)cc1)NC(=O)[C@@H](NC(=O)CCCCC1CCSS1)C(C)C (some centres not stated) | 0.1 | 2.5 | – | – | – |
| CCNC(=O)C(=O)[C@@H](NC(=O)[C@@H](NC(=O)CCCCC1CCSS1)C(C)C)c1ccccc1 (some centres not stated) | 0.4 | 2 | – | – | – |
| CCNC(=O)C(=O)[C@H](Cc1ccc(Cl)cc1)NC(=O)[C@@H](NC(=O)CNC(=O)CCCCC1CCSS1)C(C)C (some centres not stated) | 0.03 | 1 | – | – | – |
| CC(C)[C@H](NC(=O)OCc1ccccc1)C(=O)N[C@H](C=O)Cc1ccccc1 (Cbz-Val-Phe-aldehyde) | 0.02 | 10 | 0 | > 1 | 0 |
| CCNC(=O)C(=O)[C@H](Cc1ccc(Cl)cc1)NC(=O)[C@@H](NC(=O)CCCCC1CCCS1)C(C)C (some centres not stated) | 0.1 | 0.4 | – | – | – |
| CCNC(=O)C(=O)[C@H](Cc1ccc(Br)cc1)NC(=O)[C@H](CC(C)C)NC(=O)CCCCC1CCSS1 (some centres not stated) | 0.024 | 0.4 | – | – | – |
| CCNC(=O)C(=O)[C@H](Cc1ccc(C#N)cc1)NC(=O)[C@@H](NC(=O)CCCCC1CCSS1)C(C)C (some centres not stated) | 0.12 | 5 | – | – | – |
| CCCCc1ccc(C(=O)N[C@H](C(=O)N[C@@H](Cc2ccc(Cl)cc2)C(=O)C(=O)NCC)C(C)C)cc1 | 0.15 | 25 | – | – | – |
| CC(C)C[C@H](NC(=O)CCCCC1CCSS1)C(=O)NC(Cc1ccc(Br)cc1)C(=O)C(=O)N1CCOCC1 (some centres not stated) | > 1 | – | – | – | – |
